Screening results from PubChem.
CFTR F508del cor: CFTR F508del correction in bronchial cells | 350,000 tested, 0.36% active | AID 720511 | CFBE cells, YFP halide quenching; stimulated with forskolin plus potentiator P3; % fluorescence drop versus neutral controls | activity (quench increase), % at 7.58 µM;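 active means mean added fluorescence quench of at least 8% versus neutral control, with both replicates also reaching 8%; inconclusive means only one of the mean or replicate conditions met; inactive means mean below 8% and not both replicates reaching 8%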;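 further: cells transiently co-express mutant CFTR-F508del with the halide-sensitive YFP; corrector assay measuring rescue of mutant channel to the surface after 24 h compound exposure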
miR-122 sensor: miR-122 inhibition in Huh7 cells; activation (reporter increase), % at 12.5 µM; Huh7 miR-122 Renilla luciferase sensor, 48 h; neutral wells = 0, positive control = 100; 340,000 tested, 0.3% active;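 active means mean replicate activation score at least 90 and every replicate individually at or above 90; inconclusive means only one of the two criteria met; inactive means neither criterion met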;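 further: higher luciferase means less miR-122 activity so hits act as miR-122 inhibitors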
DENV2 CPE rescue: inhibitors of DENV2 cytopathic effect. DENV2-infected cells, cytopathic effect rescue, plate reader. CPE inhibition, % at 9.99 µM. 350,000 tested, 1.7% active. AID 651640; in the data active means CPE inhibition above about 20%, passing the limit was not always enough; inconclusive means no clear call, values can overlap the other calls; tested in BHK-21 cells;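 further: 0% = median of neutral control wells and 100% = median of positive control wells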
INS-1E GSIS act: primary screen for activators of insulin secretion dependent on glucose, INS-1E cells, GLuc reporter luminescence. INS-1E GLuc reporter insulin secretion, 2-3 h. activation, % at 16.6 µM. 370,000 tested, 0.61% active;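 active means lowest replicate activation of at least 40%, so every replicate reaches that level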;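 further: 0% = median of neutral control wells and 100% = median of IBMX positive control wells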
E-selectin induc: induces E-selectin expression in human endothelial cells; HUVEC E-selectin immunofluorescence imaging; normalized: neutral wells 0, TNF-alpha wells 100; 260,000 tested, 0.37% active; P16581; activation, % at 7.58 µM;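 active means mean E-selectin-positive cell signal at least 10% of the positive control, reached in at least 60% of replicates, without over 20% cell loss; inconclusive means no rule given, readout overlaps actives, possibly toxicity-flagged; inactive means the rest, including those meeting only one limit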
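Read-out: % PE-positive cells | Test system: HUVEC | Doses: One compound dose added by pin transfer | Buffer or medium: EGM-2 over gelatin coat | Signal: Immunofluorescence imaging | Benchmarks: TNF-alpha, DMSO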
ERAP1 HTS inh: blocks human ERAP1 aminopeptidase activity. AID 652197. recombinant ERAP1, Leu-AMC fluorescence, 60 min. inhibition, % at 10.7 µM. 340,000 tested, 0.15% active. Q9NZ08;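 active means mean replicate inhibition of at least 30%, or all replicates individually reaching that 30% level; inactive means mean below 30% and not every replicate reaching it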;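 further: 0% = neutral control wells and 100% = L-leucinethiol positive control wells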
The depositor's hits bear a star; ? = inconclusive; nt = no result given; [ ] = remark or other dose. An excerpt weighted towards active compounds, which were near 2.6% of everything screened.

SMILES	CFTR F508del cor	miR-122 sensor	DENV2 CPE rescue	INS-1E GSIS act	E-selectin induc	ERAP1 HTS inh
Oc1ccc(Cl)cc1/C=C/c1ccc2cccc(O)c2n1	3	140*	-6	-16	nt	9
O=C(CN1CCN(c2cccc(C(F)(F)F)c2)CC1)N(C1CCCC1)C1CCS(=O)(=O)C1 (stereo unspecified)	6	-11	51*	-29	nt	2
O=C1CN(Cc2ccc(F)cc2)C[C@@H]2[C@@H](c3ccc(-c4ccccc4F)cc3)[C@H](CO)N12	-2	nt	7	10	0	1
CN(Cc1ccccc1)C(=O)c1cccc(NC(=O)Cc2ccc(NC(=O)C3CCCN(C(=O)CCc4ccccc4)C3)cc2)c1 (stereo unspecified)	-1	-3	64*	-5	0	0
C[C@H](CO)N1C[C@H](C)[C@H](CN(C)Cc2ccc(F)cc2)Oc2ncc(C#Cc3cccnc3)cc2C1=O	-1	nt	3	-2	0	nt
CCCCNC(=O)C1(C)CCN1C(=O)c1cc(-c2cccs2)oc1C (stereo unspecified)	1	-2	33*	nt	nt	3
COC(=O)C[C@H]1CC[C@H]2[C@@H](COc3ccc(NC(=O)c4ccccc4OC)cc3C(=O)N2C)O1	-1	nt	9	1	0	0
CCOc1cc(C)c(S(=O)(=O)Nc2ccc(Cl)cn2)cc1C	nt	124*	nt	nt	-1	nt
Cn1nc(C(=O)NC2CCCCC2)c2c1-c1ccccc1SC2	2	0	4	23	0	5
Cc1ccc(C(=O)c2c3ccc(C(F)(F)F)cc3[n+]([O-])n2CCCN)cc1	0	-6	-15	4	0	1
O=C(C[C@H]1C[C@@H]2c3cc(NC(=O)C4CCC4)ccc3O[C@@H]2[C@H](CO)O1)NCc1ccccc1	-1	-3[16.7 µM]	23*	10	-1	4
COc1ccc([C@H]2C[C@H](O)[C@@H](n3cc(COC(=O)c4ccccc4)nn3)CN2CC2CCCCC2)cc1	0	-6	20*	3	0	-1
CO/N=C\CC(=O)Nc1ccc(F)cc1	nt	-8	nt	nt	nt	nt
CO[C@H]1CN(C)C(=O)c2ccc(NC(=O)C3CC3)cc2OC[C@H](C)N(CCC(F)(F)F)C[C@@H]1C	-1	nt	8	-13	0	-4
Cc1ccc(S(=O)(=O)Nc2cccc3c2O[C@@H](CN(C)Cc2ccc(Cl)c(Cl)c2)[C@H](C)CN([C@H](C)CO)C3=O)cc1	-1	110*[16.7 µM]	-2	-19	0	-1
C[C@@H]1CN([C@@H](C)CO)C(=O)Cc2cc(NC(=O)C3CC3)ccc2O[C@H]1CN(C)S(=O)(=O)c1ccccc1	-1	4[16.7 µM]	34*	19	nt	2
COc1ccc(-c2oc(=O)c3cc(OC)c(OC)cc3c2/C=C/c2ccc([N+](=O)[O-])cc2)cc1	1	-4	nt	1	0	1
COc1ccc(C(=O)NC2CCCCCCC2)cc1OC	-2	-4	3	nt	nt	-1
COc1ccc(NC(=O)N[C@@H]2CC[C@H](CCn3cc(-c4ccccn4)nn3)O[C@H]2CO)cc1	1	-7[16.7 µM]	-5	-9	0	0
CNc1ccccc1C(C)(C)c1cc(-c2cccc(Br)c2)no1	-1	-2	6	-20	84*	-2
COc1ccc(CCNS(=O)(=O)c2ccc3c(c2)NC(=O)CS3)cc1OC	0	4	?	36	114*	-2
CC(=O)N[C@H]1CC[C@@H](CCNC(=O)C2CCCC2)O[C@@H]1CO	1	-9[16.7 µM]	27*	5	0	0
Cc1ccccc1NC(=O)c1ccc(NS(=O)(=O)c2cc(C(C)(C)C)cc(C)c2C)cc1	3	321*	nt	-1	0	nt
C[C@@H]1CN([C@H](C)CO)C(=O)c2cccc(NS(=O)(=O)c3cn(C)cn3)c2O[C@H]1CN(C)Cc1ccccc1	-4	-3[16.7 µM]	7	8	0	-2
C#CC(=O)CC1(CN(Cc2ccccc2)C(=O)OC(C)(C)C)CCCCC1	-4	2	-6	54*	0	-1
CC(C)(C)c1ccc(-c2cc(NC(=O)Cc3c[nH]c4ccccc34)ccc2Nc2cccnc2)cc1	-2	nt	?	57*	1	0
CC(C)NC(=O)N(C)C[C@@H]1Oc2c(NS(C)(=O)=O)cccc2C(=O)N(C)C[C@H]1C	nt	nt	nt	11	nt	nt
Cc1ccccc1CN1C(=O)CN(S(C)(=O)=O)CC1(C)C(=O)NCc1ccccc1 (stereo unspecified)	1	nt	22*	6	0	-1
